# Reference: ChEMBL document CHEMBL4049410, “Novel benzimidazolyl tetrahydroprotoberberines: Design, synthesis, antimicrobial evaluation and multi-targeting exploration” (2017)
# Experiments:
# Pseudomonas aeruginosa = test: Antibacterial activity against Pseudomonas aeruginosa after 24 hrs by two-fold serial dilution assay; format: functional
# Outline: (§1)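 Twofold serial broth dilution following NCCLS guidance, with Chloromycin, Norfloxacin and Fluconazole as positive controls. MIC in μM is the lowest concentration giving complete inhibition of visible bacterial or fungal growth.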
# Candida albicans = test: Antifungal activity against Candida albicans ATCC 76615 after 24 hrs by two-fold serial dilution assay; format: functional; outline: as §1
# Salmonella typhi = test: Antibacterial activity against Bacillus typhi after 24 hrs by two-fold serial dilution assay; format: functional, Salmonella enterica subsp. enterica serovar Typhi
# Pichia norvegensis = test: Antifungal activity against Candida mycoderma after 24 hrs by two-fold serial dilution assay; format: functional; outline: as §1
# Staphylococcus aureus [1] = test: Antibacterial activity against Staphylococcus aureus ATCC 25923 after 24 hrs by two-fold serial dilution assay; format: functional; outline: as §1
# Proteus vulgaris = test: Antibacterial activity against Bacillus proteus ATCC 13315 after 24 hrs by two-fold serial dilution assay; format: functional; outline: as §1
# Escherichia coli [2] = test: Antibacterial activity against Escherichia coli DH52 after 24 hrs by two-fold serial dilution assay; format: functional; outline: as §1
# Staphylococcus aureus [3] = test: Antibacterial activity against methicillin-resistant Staphylococcus aureus N315 after 24 hrs by two-fold serial dilution assay; format: functional
# Micrococcus luteus = test: Antibacterial activity against Micrococcus luteus ATCC 4698 after 24 hrs by two-fold serial dilution assay; format: functional, NCTC 2665; outline: as §1
# Cyberlindnera jadinii = test: Antifungal activity against Candida utilis after 24 hrs by two-fold serial dilution assay; format: functional; outline: as §1
# Escherichia coli [4] = test: Antibacterial activity against Escherichia coli JM109 after 24 hrs by two-fold serial dilution assay; format: functional; outline: as §1
# Shigella dysenteriae = test: Antibacterial activity against Shigella dysenteriae after 24 hrs by two-fold serial dilution assay; format: functional
# Bacillus subtilis = test: Antibacterial activity against Bacillus subtilis after 24 hrs by two-fold serial dilution assay; format: functional; outline: as §1
# Saccharomyces cerevisiae = test: Antifungal activity against Saccharomyces cerevisiae after 24 hrs by two-fold serial dilution assay; format: functional; outline: as §1
# Aspergillus flavus = test: Antifungal activity against Aspergillus flavus after 24 hrs by two-fold serial dilution assay; format: functional; outline: as §1
# [5] = Pseudomonas aeruginosa, 24 h, read-out: MIC
# [6] = Candida albicans, ATCC 76615, 24 h, read-out: MIC
# [7] = Salmonella enterica, 24 h, read-out: MIC
# [8] = Pichia norvegensis, 24 h, read-out: MIC
# [9] = Staphylococcus aureus, ATCC 25923, 24 h, read-out: MIC
# [10] = Proteus vulgaris, ATCC 13315, 24 h, read-out: MIC
# [11] = Escherichia coli, DH52, 24 h, read-out: MIC
# [12] = Staphylococcus aureus, N315, 24 h, read-out: MIC
# [13] = Micrococcus luteus, NCTC 2665, 24 h, read-out: MIC
# [14] = Williopsis jadinii, 24 h, read-out: MIC
# [15] = Escherichia coli, JM109, 24 h, read-out: MIC
# [16] = Shigella dysenteriae, 24 h, read-out: MIC
# [17] = Bacillus subtilis, 24 h, read-out: MIC
# [18] = Saccharomyces cerevisiae, 24 h, read-out: MIC
# [19] = Aspergillus flavus, 24 h, read-out: MIC
Compound,MIC (Pseudomonas aeruginosa; [5]) [µM],MIC (Candida albicans; [6]) [µM],MIC (Salmonella typhi; [7]) [µM],MIC (Pichia norvegensis; [8]) [µM],MIC (Staphylococcus aureus [1]; [9]) [µM],MIC (Proteus vulgaris; [10]) [µM],MIC (Escherichia coli [2]; [11]) [µM],MIC (Staphylococcus aureus [3]; [12]) [µM],MIC (Micrococcus luteus; [13]) [µM],MIC (Cyberlindnera jadinii; [14]) [µM],MIC (Escherichia coli [4]; [15]) [µM],MIC (Shigella dysenteriae; [16]) [µM],MIC (Bacillus subtilis; [17]) [µM],MIC (Saccharomyces cerevisiae; [18]) [µM],MIC (Aspergillus flavus; [19]) [µM],other results
COc1ccc2c(c1O)CN1CCc3cc4c(cc3C1C2)OCO4 (stereo not given),787,524,787,164,787,1310,1570,1310,1570,1050,656,1570,1570,1570,656,–
COc1cc(-c2nc3cc(Cl)ccc3[nH]2)c2c(c1O)CN1CCc3cc4c(cc3C1C2)OCO4 (stereo not given),359,896,448,896,1080,896,896,1080,896,717,896,1080,717,896,1080,–
COc1cc(-c2nc3ccccc3n2Cc2ccccc2Cl)c2c(c1O)CN1CCc3cc4c(cc3C1C2)OCO4 (stereo not given),23.6,56.5,37.7,47.1,9.4,47.1,23.6,23.6,23.6,18.9,4.7,28.3,188,23.6,11.8,–
COc1cc(-c2nc3ccccc3[nH]2)c2c(c1O)CN1CCc3cc4c(cc3C1C2)OCO4 (stereo not given),145,483,48.3,60.4,580,242,96.7,121,242,242,60.4,96.7,48.3,48.3,72.5,–
COc1cc(-c2nc3ccccc3n2Cc2ccc(Cl)cc2)c2c(c1O)CN1CCc3cc4c(cc3C1C2)OCO4 (stereo not given),–,–,–,–,–,–,–,–,–,–,–,–,–,–,–,MIC (Pseudomonas aeruginosa): 23.6 µM; MIC (Candida albicans): 23.6 µM; MIC (Salmonella typhi): 9.4 µM; MIC (Pichia norvegensis): 14.1 µM; MIC (Staphylococcus aureus [1]): 9.4 µM; MIC (Proteus vulgaris): 11.8 µM; MIC (Escherichia coli [2]): 56.5 µM; MIC (Staphylococcus aureus [3]): 18.9 µM; MIC (Micrococcus luteus): 28.3 µM; MIC (Cyberlindnera jadinii): 11.8 µM; MIC (Escherichia coli [4]): 37.7 µM; MIC (Shigella dysenteriae): 18.9 µM; MIC (Bacillus subtilis): 11.8 µM; MIC (Saccharomyces cerevisiae): 14.1 µM; MIC (Aspergillus flavus): 14.1 µM
COc1cc(-c2nc3ccccc3n2Cc2ccc(Cl)cc2Cl)c2c(c1O)CN1CCc3cc4c(cc3C1C2)OCO4 (stereo not given),88.8,22.2,22.2,13.3,22.2,17.7,107,53.3,44.4,22.2,35.5,71.1,11.1,26.6,71.1,–
COc1ccc(Cn2c(-c3cc(OC)c(O)c4c3CC3c5cc6c(cc5CCN3C4)OCO6)nc3ccccc32)cc1 (stereo not given),38,38,47.5,57,47.5,47.5,95,57,57,57,38,57,19,38,23.8,–
